Compound activity as filed in PubChem.
In the library only some 1.9% were active in any assay of this set; here they are far more common.
CHRM5 PAM: human M5 muscarinic receptor positive allosteric modulators, primary screen, CHO-K1 cells, Fluo-8 calcium fluorescence. CHO-K1 hM5, ACh EC20 PAM; 0% = ACh EC20, 100% = ACh EC100. activation, % at 3 µM. hit rate 0.3% among 360,000. AID 624038, 2012;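 active = activation above the run cutoff, the mean activation of all test compounds plus 3 SD, cut at about 18% in these data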
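system = human M5 receptor in CHO-K1 cells | compound = one concentration, 3 µM final (nominal) | schedule = Post-acetylcholine fluorescence recording 140 s | signal = Fluo-8 calcium dye fluorescence, kinetic read | benchmarks = low control EC20 acetylcholine (0%), high control EC100 acetylcholine (100%) | repeats = singlicate, one well per test compound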
M5 antag: human M5 muscarinic receptor antagonists, primary screen, CHO cells, Fluo-8 calcium fluorescence | Muscarinic acetylcholine receptor M5 (Homo sapiens), P08912 | CHO-hM5 cells, ACh EC80 | inhibition, % at 3 µM | hit rate 0.59% among 360,000;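 active = inhibition above a per-plate cutoff, the mean of that plate's test compounds plus 3 SD, cut at about 27% in these data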
M4 PAM: human M4 muscarinic receptor positive allosteric modulators, primary screen, CHO-K1 cells, Fluo-8 calcium fluorescence; activation, % at 3 µM; AID 624126, 2012; Muscarinic acetylcholine receptor M4 (Homo sapiens), P08173; hit rate 0.4% among 360,000; CHO-K1 hM4/Gqi5, ACh EC20; 0% = ACh EC20, 100% = maximal ACh;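 active = activation above its plate's cutoff, the mean activation of sample wells plus 3 SD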
Target sequence (P08173 whole entry, looked up): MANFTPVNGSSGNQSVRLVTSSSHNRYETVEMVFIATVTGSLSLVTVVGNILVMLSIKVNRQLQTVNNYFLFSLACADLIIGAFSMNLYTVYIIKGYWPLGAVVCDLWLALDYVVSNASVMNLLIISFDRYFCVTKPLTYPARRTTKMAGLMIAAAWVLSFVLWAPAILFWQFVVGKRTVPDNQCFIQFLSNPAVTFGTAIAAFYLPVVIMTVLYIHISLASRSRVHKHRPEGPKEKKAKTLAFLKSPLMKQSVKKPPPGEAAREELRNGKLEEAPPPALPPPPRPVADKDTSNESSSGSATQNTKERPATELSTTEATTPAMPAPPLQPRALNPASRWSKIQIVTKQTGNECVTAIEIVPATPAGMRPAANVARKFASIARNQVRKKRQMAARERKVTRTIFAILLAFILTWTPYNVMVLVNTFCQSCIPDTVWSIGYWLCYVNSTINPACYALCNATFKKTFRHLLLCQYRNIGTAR
M4 ag: human M4 muscarinic receptor agonists, primary screen, CHO-K1 cells, Fluo-8 calcium fluorescence | Muscarinic acetylcholine receptor M4 (Homo sapiens), P08173 | CHO-K1 hM4/Gqi5; vehicle 0%, full acetylcholine response 100% | activation, % at 3 µM | hit rate 0.14% among 360,000;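 active = activation above the run mean over all test wells plus 3 SD, cut at about 32% in these data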;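 note: peak over basal fluorescence ratio per well then scaled between controls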
M5 ag: human M5 muscarinic receptor agonists, primary screen, CHO-K1 cells, Fluo-8 calcium fluorescence; hit rate 0.19% among 360,000; CHO-K1 hM5 cells; 0% DMSO wells, 100% maximal acetylcholine response; activation, % at 3 µM;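 active = activation above the run's mean over test compounds plus 3 SD, cut at about 23% in these data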;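 note: signal is peak over basal fluorescence ratio across the kinetic read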
M4 antag: human M4 muscarinic receptor antagonists, primary screen, CHO cells, Fluo-8 calcium fluorescence; AID 624125, 2012; Muscarinic acetylcholine receptor M4 (Homo sapiens), P08173; inhibition, % at 3 µM; hit rate 0.73% among 360,000; CHO-hM4 cells, ACh EC80;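 active = inhibition above its plate's cutoff, the mean inhibition of sample wells plus 3 SD, cut at about 27% in these data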
Hits are given with their value; n = inactive.

SMILES	CHRM5 PAM	M5 antag	M4 PAM	M4 ag	M5 ag	M4 antag
Cc1ccc(NC(=O)C2CCN(S(=O)(=O)c3cc([N+](=O)[O-])ccc3Cl)CC2)nc1	n	n	n	n	n	n
CCN(CC(=O)Nc1c(F)cccc1F)C(=O)c1ccc(S(=O)(=O)NCc2ccco2)cc1	n	n	n	n	n	n
O=C(/C=C/c1cccc(C(F)(F)F)c1)NNC(=O)c1ccncc1	n	n	n	n	n	n
COc1ccc(CN(C)C(=O)c2cc(-c3ccc(OC)c(OC)c3)nc3ccccc23)c(OC)c1	n	n	n	n	n	27
Cn1c(SCc2ccccc2)nc2ccsc2c1=O	n	30	n	n	n	n
C[C@@H]1Cc2[nH][nH]c(=O)c2[C@H](c2ccc(Cl)cc2)O1	n	n	n	n	n	n
CCN(CC(=O)Nc1cc(C)on1)CC(=O)Nc1ccccc1C(F)(F)F	n	n	n	n	n	n
Cc1cccc(C)c1C(=NCCN(C)C)c1ccccc1	n	48	n	n	n	n
CC(C)Cc1ccc([C@H](C)C(=O)O)cc1	n	n	n	n	n	n
O=C(CC1(O)CCCCC1)OC1CCCC1	n	n	n	n	n	n
Cn1c(-c2ccccc2)cc(=NNS(C)(=O)=O)c2cc(S(=O)(=O)O)ccc21	n	n	n	n	n	n
CCC(OC(=O)c1ccco1)C(=O)NCc1ccc(C)cc1 (stereo unspecified)	n	n	n	n	n	n
Cn1nc(C(=O)NCc2cccnc2)c2ccccc2c1=O	20	n	n	n	n	n
O=C(Nc1nnc(-c2ccccc2Cl)o1)c1nc2ccccc2s1	n	n	n	111	65	n
O=C(NC1CCSc2ccccc21)c1cccc(Cl)c1 (stereo unspecified)	n	n	n	n	n	n
COc1ccc(-n2ccnc2CN2CCN(C3CCCC3)C(CCO)C2)cc1 (stereo unspecified)	n	n	n	n	n	n
O=[N+]([O-])/C=C/c1cn(Cc2ccc(Cl)cc2)c2ccccc12	n	33.1	n	n	n	n
COc1cc(/C=C2/SC(=S)N(Cc3ccccc3)C2=O)ccc1OCC(=O)O	n	n	n	n	n	n
O=C(NC1CCN(Cc2ccccc2)CC1)C1COc2ccccc2O1 (stereo unspecified)	n	64	n	n	n	n
O=C(Nc1csc([N+](=O)[O-])c1)Nc1c(Cl)cccc1Cl	n	n	n	n	n	n
CC(=O)Nc1ccc(S(=O)(=O)O)c(OC(C)=O)c1	n	n	n	n	n	n
CCOC(=O)c1c(-c2ccc(OC)cc2)oc2c1C(OC(C)=O)CCC2 (stereo unspecified)	n	n	n	n	n	n
CC(=O)c1cnc(N2CCCCC2)nc1C	18	n	n	n	n	31
NCCc1nnc(SCc2c(Cl)cccc2Cl)o1	n	n	n	n	n	n
COC(=O)[C@@]12C[C@@H](CC(=O)NCc3cccc(C(F)(F)F)c3)C(=O)N(CCc3ccc(OC)c(OC)c3)C1=CCC(C)(C)C2	n	n	n	32.5	n	27.2
SMILES	CHRM5 PAM	M5 antag	M4 PAM	M4 ag	M5 ag	M4 antag
COc1ccc(Oc2c(C)oc3c(CN4CCOCC4)c(O)ccc3c2=O)cc1	n	n	n	n	n	41
Nc1ccc2c(Cl)cc(Cl)cc2c1	n	n	n	n	n	n
O=C(CN1CCCC1)Nc1ccc(F)c(Cl)c1	n	n	n	n	n	n
CCCC(=O)c1c(NC(C)C)cc(C)oc1=O	n	n	39	n	n	n
CC(C)(C)c1ccc(NC(=O)Nc2ccc(F)cc2)cc1	n	79	n	n	n	51
CCC(C)(C(=O)Nc1ccc(OC)cc1)N(C)C(=O)Cn1nnnc1N (stereo unspecified)	19	n	n	n	n	n
O=C(NNS(=O)(=O)c1ccc2ccccc2c1)C1CCN(Cc2ccccc2)CC1	n	46	n	n	n	41
CC(C)Cc1ccc(C(C)C(=O)Nc2ccc(O)cc2)cc1 (stereo unspecified)	n	27	n	79	44	34
COCC1CCN(C(=O)c2cc(COc3ccc(-n4cncn4)cc3)on2)C1 (stereo unspecified)	n	n	n	n	n	n
O=C(NCc1ccc2c(c1)OCO2)c1cc2ccccc2o1	30	n	n	n	n	n
CC(=O)N1CC(C)Oc2ccc(S(=O)(=O)Nc3ccc(Cl)cn3)cc21 (stereo unspecified)	n	n	n	n	n	n
CC(=O)c1sc2nsc(SCCN3CCCC3)c2c1N	n	n	n	n	n	n
CC(C)c1cc(-c2cc(C(=O)NCc3ccccc3)on2)nc(NCC2CC2)n1	n	28	n	43	36	41
CC(C(=O)O)c1ccc(N2Cc3ccccc3C2=O)cc1 (stereo unspecified)	n	n	n	n	n	40
O=[N+]([O-])c1ccc(N2CCN(C(=S)Nc3ccc(F)cc3F)CC2)cc1	n	34	n	n	n	n
Cc1ccc(C(C)(C)C)c(OCCN2CCCC2)c1	n	n	n	n	n	n
Cc1ccc(O)c(NC(=O)c2cc(-c3ccccc3Cl)on2)c1	n	28	n	n	n	n
Cc1cccc2sc(N(CCCN(C)C)C(=O)c3ccco3)nc12	n	49	n	n	n	73
COc1ccc(/C=C2\SC(=O)N(CCCC(=O)Nc3cc(Cl)ccc3C(=O)O)C2=O)cc1	n	n	n	n	n	n
CCN1C(=O)CC2(C[N+]3(C)CCC2CC3)C1=O (stereo unspecified)	n	53	n	n	n	n
